The text below walks through data of ChEMBL document CHEMBL3045883, “Antifungal effects of different organic extracts from Melia azedarach L. on phytopathogenic fungi and their isolated active components” (J Agric Food Chem, 2003).

SMILES strings stand for the structures. Converted amounts (≈) assume the structure as drawn.

The subject of assay [1] is Fusarium verticillioides. As to the kind of experiment: Antifungal activity against Fusarium verticillioides assessed as growth inhibition at 0.8 mg/mL after 48 hr by inverted light microscopic analysis. Type of assay: functional. The settings on record: read-out: GI. A digest of the protocol: (§1)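 Broth microdilution: F. verticillioides conidia, 4 days old, from a monosporic culture, in glucose-mineral salts medium at 1 × 10^5 conidia/mL. Pure compounds in DMSO added to wells in duplicate ([…]; final DMSO 2–4%). Controls were spore wells with or without DMSO. Percent growth (0–100) scored visually by inverted light microscope, always by the same operator. IC50 derived by Probit analysis.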

For assay [2], the system named is Fusarium verticillioides. As to the kind of experiment: Antifungal activity against Fusarium verticillioides assessed as growth inhibition at 0.6 mg/mL after 48 hr by inverted light microscopic analysis. The settings on record: read-out: GI. It is filed as functional. A digest of the protocol: as §1
For assay [3], the system named is Fusarium verticillioides. Briefly: Fungistatic activity against Fusarium verticillioides after 48 hr by broth microdilution method. Type of assay: functional. A digest of the protocol: as §1
Assay [4] concerns Fusarium verticillioides. Briefly: Antifungal activity against Fusarium verticillioides assessed as growth inhibition after 48 hr by inverted light microscopic analysis. Type of assay: functional, organism-based. In outline: as §1
Assay [5] deals with Fusarium verticillioides. As to the kind of experiment: Antifungal activity against Fusarium verticillioides assessed as growth inhibition at 0.2 mg/mL after 48 hr by inverted light microscopic analysis. Type of assay: functional. Particulars: read-out: GI. A digest of the protocol:
as §1

Assay [6] relates to Fusarium verticillioides. As to the kind of experiment: Antifungal activity against Fusarium verticillioides assessed as growth inhibition at 0.4 mg/mL after 48 hr by inverted light microscopic analysis. Particulars: read-out: GI. It is filed as functional. A digest of the protocol:
as §1

Turning to `COc1cc(C2OCC3C(c4ccc(O)c(OC)c4)OCC23)ccc1O` (racemic) [(+/-)-PINORESINOL], the inhibition of growth at 800 µg/mL with Fusarium verticillioides [1] was 40%. Moreover, the inhibition of growth at 600 µg/mL with Fusarium verticillioides [2] amounted to 20%. In the assay with Fusarium verticillioides [3], this compound came in with a minimum inhibitory concentration (MIC) of 1000 µg/mL (≈ 2790 µM). In the assay on Fusarium verticillioides [4], the half-maximal inhibitory concentration (IC50) was 760 µg/mL (≈ 2120 µM) and the “growth inhibition (GI)” value was “Dose-dependent effect”.

Regarding `COc1cc(C=O)ccc1O` [VANILLIN], in the assay on Fusarium verticillioides [5], the inhibition of growth at 200 µg/mL stood at 20%. Besides, the minimum inhibitory concentration (MIC) with Fusarium verticillioides [3] amounted to 600 µg/mL (≈ 3940 µM). For the same compound, the inhibition of growth at 400 µg/mL with Fusarium verticillioides [6] worked out at 65%. Besides, in the assay with Fusarium verticillioides [4], the IC50 came out at 300 µg/mL (≈ 1970 µM) and the “growth inhibition (GI)” value was “Dose-dependent effect”.

As to `COc1cc(/C=C/C=O)ccc1O` [CONIFERYL ALDEHYDE], the inhibition of growth at 200 µg/mL with Fusarium verticillioides [5] stood at 20%. In the assay on Fusarium verticillioides [3], this compound displayed a minimal inhibitory concentration (MIC) of 400 µg/mL (≈ 2240 µM). Further, in the assay with Fusarium verticillioides [4], the IC50 stood at 240 µg/mL (≈ 1350 µM) and the “growth inhibition (GI)” value was “Dose-dependent effect”.
